Test results published in PubChem BioAssay.
Calls of active or inactive are those of the source.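 Rule for the calls, unless noted: active = fluorescence slope higher than the sample average by over 3 SD (cut at about -0.22 in these data, passing the limit was not always enough); inactive = the rest.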

Assays:
[1] = inhibitors of TNFa-induced NFkB p65 translocation, primary screen, imaging, HUVEC, MLSMR starter and 10KST1 sets (AID 438;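 active = inhibition above 20% together with a positive visual image hit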;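 note: compound added about 3h40 before a 20 min TNFalpha stimulation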;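 for inhibition: signal is the nuclear over cytoplasmic p65 intensity ratio per well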); conditions: HUVEC TNFa-induced p65 nuclear translocation; cell count: measured here: nuclei count (cytotoxicity indicator), at 2.08 µM; inhibition: at 2 µM, stronger effect = higher value, 0% TNFa-plus-vehicle, 100% no-TNFa wells
[2] = reduction of polyQ htt aggregates in cells – imaging, exon1htt(103Q)mCFP cells, high-content imaging, primary screen (AID 483;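 active = visual image review flags a hit and inhibition of aggregation exceeds 20%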;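 note: compound exposure lasted 3 days before fixation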;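 for nuclei count: percent of the per-plate median nuclei count of sample wells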); conditions: exon1htt(103Q)mCFP cell line, aggregate imaging, at 2 µM; inhibition of aggregation: stronger effect = higher value; nuclei count: measured here: cell count, toxicity
[3] = endothelial E-selectin expression blockers – imaging, HUVEC, immunofluorescence, MLSMR starter and 10KST1 sets, primary screen (AID 487;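 active = visually confirmed hit in the image check and inhibition above 20%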;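 for inhibition: signal is fraction of cell area covered by stained E-selectin grains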;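 for nuclei count: 100% = median nuclei count of all wells on the same plate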); conditions: HUVEC TNFalpha-induced E-selectin immunofluorescence imaging, at 2 µM; inhibition: stronger effect = higher value; nuclei count: measured here: cell number, toxicity
[4] = biological target: Voltage-gated potassium channel subunit beta-2 (Rattus norvegicus) (UniProt P62483); assay: inhibitors of rat Kvbeta2 reductase activity – biochemical, NADPH fluorescence, primary screen (AID 622); conditions: recombinant KvBeta, 4-cyanobenzaldehyde reduction, at 10 µM, stronger effect = higher value;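 note: slope of raw intensity against log time taken from 70 to 1610 s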
[5] = biological target: Voltage-gated potassium channel subunit beta-2 (Rattus norvegicus) (UniProt P62483); assay: enhancers of rat Kvbeta2 NADPH turnover – biochemical, NADPH fluorescence, primary screen (AID 623;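 active = NADPH fluorescence slope more negative than the mean of all samples by about 3 SD, 99.7% confidence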;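 note: fluorescence intensity change per second fitted from 20 to 320 s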); conditions: Recombinant KvBeta, NADPH fluorescence decrease slope, 10 min; at 10 µM; stronger effect = lower value
[6] = biological target: Muscarinic acetylcholine receptor M4 (Homo sapiens) (UniProt P08173); assay: M4-linked GIRK flux change, two-sided – cell-based, HEK293 M4/GIRK, thallium flux, BTC-AM, M4 allosteric agonist project, primary screen (AID 625;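 active = fluorescence slope after compound addition differing from the mean of all tested samples at 99.7% confidence, mostly higher but some lower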;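 note: thallium influx through GIRK channels coupled to M4 in HEK293 cells with BTC-AM dye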); conditions: at 10 µM, actives lie on both sides
In short: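 System: HEK293 cells with M4 receptor and GIRK channels | Incubation: Cells overnight at 37 °C, BTC-AM loading 1 h, reads 2 min total | Technique: Kinetic BTC-AM fluorescence sampled at 1 Hz, 10 s pre-addition baseline | Measure: Post-addition slope, 15–24 s, of baseline-normalized fluorescence | Control set: Carbachol positive, DMSO negative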

[7] = blockers of RIG-like receptor reporter activation – cell-based, Sendai virus stimulus, luciferase, 10K MLSCN set, TLR/RLR signaling modifier project, primary screen (AID 602276;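 active = inhibition at or above 50% at 10 µM; inactive = inhibition below 50%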;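 note: firefly luciferase from ISG56 promoter only with Renilla not read in this screen; 0% = Sendai virus plus DMSO and 100% = medium plus DMSO without virus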); conditions: HEK293 RL24 IRF3 luciferase reporter, at 10 µM, stronger effect = higher value
[8] = TLR3 IRF3 reporter activation blockers – cell-based, poly I:C stimulus, luciferase, 10K MLSCN set, primary screen (AID 602277;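 active = inhibition of the reporter signal at or above 50%; inactive = inhibition below 50%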); conditions: HEK293-TLR3 RL24 IRF3 luciferase reporter, at 10 µM, stronger effect = higher value

Voltage-gated potassium channel subunit beta-2 (Rattus norvegicus), sequence (P62483 whole entry, looked up): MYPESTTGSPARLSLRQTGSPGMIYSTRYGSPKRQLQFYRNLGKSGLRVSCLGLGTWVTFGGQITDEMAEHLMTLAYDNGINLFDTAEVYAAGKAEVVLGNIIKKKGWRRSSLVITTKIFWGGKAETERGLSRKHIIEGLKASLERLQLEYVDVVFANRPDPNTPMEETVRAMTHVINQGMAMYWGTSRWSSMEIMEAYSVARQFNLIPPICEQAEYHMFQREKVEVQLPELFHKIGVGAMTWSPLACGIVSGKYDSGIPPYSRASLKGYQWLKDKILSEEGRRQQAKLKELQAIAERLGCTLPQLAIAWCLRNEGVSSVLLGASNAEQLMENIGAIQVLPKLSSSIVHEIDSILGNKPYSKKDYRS
Muscarinic acetylcholine receptor M4 (Homo sapiens), sequence (P08173 whole entry, looked up): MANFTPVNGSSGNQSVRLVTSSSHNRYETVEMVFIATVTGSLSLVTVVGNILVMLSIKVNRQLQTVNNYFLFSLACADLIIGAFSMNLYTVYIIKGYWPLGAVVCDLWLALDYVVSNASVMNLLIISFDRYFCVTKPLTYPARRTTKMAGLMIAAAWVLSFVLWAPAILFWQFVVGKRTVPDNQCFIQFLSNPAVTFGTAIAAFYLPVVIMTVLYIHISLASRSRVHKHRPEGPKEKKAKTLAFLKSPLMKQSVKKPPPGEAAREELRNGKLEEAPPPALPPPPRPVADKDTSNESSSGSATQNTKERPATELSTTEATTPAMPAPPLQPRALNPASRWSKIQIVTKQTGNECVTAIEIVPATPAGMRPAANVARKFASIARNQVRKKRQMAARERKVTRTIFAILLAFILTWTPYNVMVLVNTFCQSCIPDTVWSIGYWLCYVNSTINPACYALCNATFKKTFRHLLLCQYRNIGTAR

Row | Structure (SMILES) | cell count [1] | inhibition [1] | inhibition of aggregation [2] | nuclei count [2] | inhibition [3] | nuclei count [3] | fluorescence slope [4] | NADPH fluorescence slope [5] | fluorescence slope [6] | inhibition [7] | inhibition [8]
1 | NC(=O)CSc1nnc(-c2ccc(O)cc2)n1Cc1ccco1 | 371 | -0.2% (inactive) | 18.6% (inactive) | 98.1% | -112% (inactive) | 93.2% | -0.531 (inactive) | -4.4e-05 (inactive) | 0.00558 (inactive) | 11.3% (inactive) | 19.8% (inactive)
2 | O=C(CCCN1C(=O)c2ccccc2C1=O)Oc1ccc(F)cc1 | 735 | -11.6% (inactive) | -0.5% (inactive) | 106% | 17.3% (inactive) | 96.8% | -0.512 (inactive) | 1.4e-05 (inactive) | 0.00485 (inactive) | 12.5% (inactive) | 18.6% (inactive)
3 | Cc1ccc(OCC(O)Cn2c(=N)n(CCN3CCCCC3)c3ccccc32)cc1 (centres undefined) | 277 | 4.5% (inactive) | 2.3% (inactive) | 63.4% | -6.5% (inactive) | 96.8% | -0.381 (inactive) | -4.1e-05 (inactive) | 0.00474 (inactive) | -33.6% (inactive) | 62.2% (active)
4 | CCC(C)N=C1SCC(C)(/C=N/O)S1 (centres undefined) | 367 | -7.2% (inactive) | 16.5% (inactive) | 80.1% | -31.5% (inactive) | 122% | -0.55 (inactive) | -6.5e-05 (inactive) | 0.00292 (inactive) | 9.86% (inactive) | 2.1% (inactive)
5 | C/C(NC1CCCC1)=C(/C#N)C(N)=O | 396 | -23.5% (inactive) | -0.6% (inactive) | 108% | -38.9% (inactive) | 144% | -0.583 (inactive) | -2.4e-05 (inactive) | 0.00436 (inactive) | 16.9% (inactive) | 22.8% (inactive)
6 | O=C(CN1C(=O)NC(Cc2ccccc2)C1=O)Nc1ccccc1 (centres undefined) | 436 | 0% (inactive) | 8.9% (inactive) | 59.4% | -32.2% (inactive) | 111% | -0.594 (inactive) | -5.2e-06 (inactive) | 0.00658 (inactive) | -15.9% (inactive) | -20.9% (inactive)
7 | CCOC(=O)Nc1ccc2c(c1)N(C(=O)CN(CC)CC)c1ccccc1C=C2 | 389 | 3.3% (inactive) | -9.7% (inactive) | 108% | -96.2% (inactive) | 119% | -0.577 (inactive) | -0.000132 (inactive) | 0.00312 (inactive) | 18.3% (inactive) | 26.3% (inactive)
8 | O=C(CCCC(=O)N(CC(=O)NC1CCCCC1)Cc1ccc2c(c1)OCO2)Nc1ccccn1 | 395 | 4.2% (inactive) | -3% (inactive) | 91% | -237% (inactive) | 110% | -0.479 (inactive) | 3.7e-05 (inactive) | 0.00636 (inactive) | 15.4% (inactive) | 25.3% (inactive)
9 | CCOC(=O)C1CCCN(S(=O)(=O)c2cccs2)C1 (centres undefined) | 243 | 11.2% (inactive) | -5.5% (inactive) | 95.8% | -8.8% (inactive) | 95.2% | -0.479 (inactive) | 1.6e-05 (inactive) | 0.00471 (inactive) | -3.56% (inactive) | 4.98% (inactive)
10 | CC1N=C2c3ccccc3N=C(SCc3cc(=O)n4cc(Cl)ccc4n3)N2C1=O (centres undefined) | 346 | 7.6% (inactive) | 18.8% (inactive) | 102% | 32.4% (inactive) | 92.4% | -0.478 (inactive) | -0.0001 (inactive) | 0.00478 (inactive) | 13.1% (inactive) | 18.7% (inactive)
11 | COc1ccccc1OCc1ccc(C(=O)NC(C)(C)C)o1 | 735 | -5.5% (inactive) | 0.6% (inactive) | 62.4% | -20.5% (inactive) | 112% | -0.601 (inactive) | 5.2e-05 (inactive) | 0.00541 (inactive) | -16.1% (inactive) | -22.5% (inactive)
12 | COc1ccccc1-c1nc(C#N)c(N2CCN(c3ccccc3)CC2)o1 | 730 | -10.2% (inactive) | 17% (inactive) | 119% | -96.9% (inactive) | 93.4% | -0.495 (inactive) | 1.8e-05 (inactive) | 0.00604 (inactive) | 15.8% (inactive) | 12% (inactive)
13 | O=C(N1CCOCC1)N1CCC(NC(=O)C23CC4CC(CC(C4)C2)C3)CC1 | 363 | 9.1% (inactive) | -0.3% (inactive) | 99% | -15.5% (inactive) | 81.8% | -0.55 (inactive) | -4e-05 (inactive) | 0.00404 (inactive) | 15.6% (inactive) | 21.8% (inactive)
14 | COC(=O)C1=C(C)NC(C)=C(C(=O)OC)C1c1cc2cc(C)ccc2[nH]c1=O | 509 | 11.1% (inactive) | -7.7% (inactive) | 102% | -103% (inactive) | 136% | -0.493 (inactive) | -2.9e-05 (inactive) | 0.00508 (inactive) | 18.9% (inactive) | 30.9% (inactive)
